Bioassay records (PubChem BioAssay)
Only some compounds are listed: those with a hit (about 2.5% of all), similar ones and a draw of the others.
MEKK3 PB1 HTS – modulators of MEKK3-MEK5 PB1 binding, primary screen, biochemical, wildtype MEKK3, multiplex bead flow cytometry, Alexa488-MEK5; Mitogen-activated protein kinase kinase kinase 3 (Homo sapiens), Q99759; bead-based flow cytometry, Alexa488-MEK5 binding to MEKK3; actives lie on both sides; 0 = blocked by unlabeled MEK5, 100 = vehicle; binding response (% of control), % at 10 µM; 290,000 compounds, 1.4% hits; AID 1529, 2009;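 active = binding response more than 3 SD above or below the average of its plate-row segment, actives on both sides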;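 note: Alexa488 bead fluorescence after subtracting the streptavidin-only scavenger bead signal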
MEKK2 WT-MEK5 – modulators of MEK5 binding to wildtype MEKK2, primary screen, biochemical, multiplex bead flow cytometry, Alexa488-MEK5. Alexa488-MEK5 binding to MEKK2 WT; actives lie on both sides. 290,000 compounds, 1.1% hits. Mitogen-activated protein kinase kinase kinase 2 (Homo sapiens), Q9Y2U5. binding response (% of control), % at 10 µM. AID 1531, 2009; in the data active = binding response below about 67% or above about 130%
MEKK2 mut-MEK5 – MEK5 binding signal on mutant MEKK2 PB1, primary screen, biochemical, multiplex bead flow cytometry, Alexa488-MEK5; Alexa488-MEK5 binding to MEKK2 mutant; percent response, % at 10 µM; 290,000 compounds, 0.35% hits; in the data active = percent response above about 24%, passing the limit was not always enough
T cell modulator – modulators of CD8 T cell-vesicle binding, primary screen, mouse 2C CD8+ T cells, flow cytometry. 2C CD8+ T cell-vesicle binding; active compounds read low. AID 2052, 2009. 330,000 compounds, 0.068% hits. response (vesicle binding), % at 7 µM;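 active = response, share of CD8 T cells binding vesicles, and their 90th percentile fluorescence all below set limits, cut at about 80% in these data, passing the limit was not always enough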;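 note: values below 100% mean blocked vesicle binding to the CD8+ T cells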
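System: murine 2C transgenic CD8+ T lymphocytes; also added: QL9-loaded Drosophila micro-vesicles; times: binding 1.5 h at 37 °C; measured by: flow cytometry, PE anti-B7-1 (FL2) versus Alexa647 anti-CD8 (FL8), PFA-fixed; control set: Peptide-free naked vesicles (low) and QL9 vesicles with 0.7% DMSO vehicle (high)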
Rce1 inh – yeast Rce1p protease inhibitors, primary screen, biochemical, fluorescence, cell-free homogeneous. AID 2563, 2010. calls only. 290,000 compounds, 0.27% hits. yeast membranes, quenched prenylated peptide cleavage fluorescence. CAAX prenyl protease 2 (Saccharomyces cerevisiae (strain ATCC 204508 / S288c)), Q03530;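 active = fall in fluorescence gain of 50% or more versus controls, with final raw signal at or below 3038400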
Target sequence (Q03530 whole entry, looked up): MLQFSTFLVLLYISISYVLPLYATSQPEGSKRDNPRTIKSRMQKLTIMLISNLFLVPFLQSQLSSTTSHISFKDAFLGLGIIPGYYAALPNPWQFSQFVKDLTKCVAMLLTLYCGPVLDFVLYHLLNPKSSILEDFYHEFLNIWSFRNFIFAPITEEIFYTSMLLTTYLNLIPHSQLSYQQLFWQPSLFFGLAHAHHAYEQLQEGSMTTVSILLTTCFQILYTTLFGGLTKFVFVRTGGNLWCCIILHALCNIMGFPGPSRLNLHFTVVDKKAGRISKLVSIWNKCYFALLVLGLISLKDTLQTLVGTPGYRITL
UCH37 DUB inh – inhibitors of human UCH37 deubiquitinase, primary screen, biochemical, Ub-AMC cleavage, fluorescence; Ubiquitin carboxyl-terminal hydrolase isozyme L5 (Homo sapiens), Q9Y5K5; purified proteasome/UCH37; inhibition, % (no concentration beside the values); 330,000 compounds, 0.33% hits;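 active = mean inhibition over replicate wells above about 20%, limit read from the data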
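assay system = human UCH37 enzyme supplied as purified proteasome complex | amount = proteasome at 0.15 nM in the dispensed enzyme solution | schedule = 30 min compound-proteasome preincubation then 25 min substrate reaction, room temperature | measured by = fluorescence, ex 355 nm, em 460 nm | benchmarks = no-proteasome wells (full inhibition) and compound-free wells (no inhibition)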
MEKK2wt confirm – modulators of MEK5 binding to wildtype MEKK2, confirmation, biochemical, single concentration, multiplex bead flow cytometry. shares compounds with MEKK3 PB1 HTS. Alexa488-MEK5 binding to MEKK2 WT; actives lie on both sides. binding response (% of control), % at 10 µM. 5,900 compounds, 2.4% hits. AID 1892, 2009; in the data active = binding response below about 16% or above about 210%; inactive = in between
MEKK2mut confirm – mutant MEKK2 PB1-MEK5 binding signal retest – biochemical, single concentration, multiplex bead flow cytometry, confirmation; shares compounds with MEKK3 PB1 HTS; Alexa488-MEK5 binding to MEKK2 mutant; percent response, % at 10 µM; 5,900 compounds, 2% hits; in the data active = percent response mostly above about 71%, no sharp cut-off; inactive = mostly below about 38%;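 note: higher means compound restores mutant binding toward wildtype level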
MEKK3 confirm – MEKK3 wild-type PB1 binding to MEK5, inhibitors, confirmation, biochemical, bead multiplex flow cytometry, single concentration, wildtype. 5,900 compounds, 1.8% hits. shares compounds with MEKK3 PB1 HTS. binding response (% of control), % at 10 µM. Alexa488-MEK5 binding to MEKK3; active compounds read low;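 active = binding response below 72% of control, or above a set upper limit, though filed actives all read lower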;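 note: lower values mean stronger disruption of MEK5 binding to MEKK3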
A number is an active result; i = inactive; nt = no result given; [ ] = dose if it differs, or a comment.

SMILES | MEKK3 PB1 HTS | MEKK2 WT-MEK5 | MEKK2 mut-MEK5 | T cell modulator | Rce1 inh | UCH37 DUB inh | MEKK2wt confirm | MEKK2mut confirm | MEKK3 confirm
CCC(=O)N(CCc1ccccc1)Cc1cc2ccc(OC)cc2[nH]c1=O | i | i | i | i | i | i | nt | nt | nt
COCCNC(=S)NN=C1CCCCCC1 | 4.0[inhibitor] | 7.0[inhibitor] | i | nt | i | i | i | i | i
Cc1ccc2nc(-c3ccc(NC(=O)CSCC(=O)O)cc3)sc2c1 | i | i | i | i | i | i | nt | nt | nt
O=C(Nc1nc(-c2ccc(F)cc2)cs1)c1ccc(N2C(=O)CCC2=O)cc1 | 74[inhibitor] | i | i | i | i | i | i | i | i
O=C(Cc1nnc(NC(=O)c2ccccc2)s1)NN=Cc1ccc(O)cc1 | nt | nt | nt | nt | nt | i | nt | nt | nt
COc1cc(C=NNC(=O)CNS(=O)(=O)c2ccc(C)cc2)cc(OC)c1OC | nt | nt | nt | nt | nt | i | nt | nt | nt
CCOc1cc(S(=O)(=O)n2cnc(C)c2)ccc1Cl | 148 | i | i | i | i | i | i | i | i
Cn1c(SCC#N)nc2ccccc2c1=O | 128.0 | i | i | i | i | i | i | i | i
COCc1[nH][nH]c(=O)c1/C=N/N1CCOCC1 | 40[inhibitor] | i | i | i | i | nt | i | i | i
COCCNCC(=O)N1c2ccccc2Sc2ccccc21 | i | i | i | i | i | i | nt | nt | nt
Cc1c(C2=CCN(S(=O)(=O)c3ccc(Br)cc3)CC2)c2ccccc2n1C | i | i | i | i | i | i | nt | nt | nt
O=C(NN=Cc1ccc(O)c2ccccc12)c1cccnc1 | nt | nt | nt | nt | nt | i | nt | nt | nt
CCC(C)=NNc1cccc([N+](=O)[O-])c1 | nt | nt | nt | nt | nt | i | nt | nt | nt
O=C(/C=C/c1c(F)cccc1Cl)Nc1ccncc1 | i | i | i | i | i | i | nt | nt | nt
CCOc1ccc2ncc(C(=O)c3ccc(OC)cc3)c(N3CCN(CC)CC3)c2c1 | i | 499.0 | i | i | i | i | i | i | i
CC(CCc1ccccc1)=NNC(=S)NCCc1ccccc1 | nt | nt | nt | nt | nt | i | nt | nt | nt
COc1ccccc1NC(=O)CSc1nc2n[nH]c(C)c2c(=N)n1-c1ccccc1Cl | i | 140.0 | i | i | i | i | i | i | i
O=C(C[C@@H]1C/C=C\CC[C@H](Cc2ccc(F)cc2)C(=O)OC[C@@H](Cc2ccccc2)NC1=O)NCCO | nt | nt | nt | i | nt | i | nt | nt | nt
CCN(CC)CCCNC(=S)N1CCN(c2nc(-c3ccccc3)cs2)CC1 | i | 143 | i | i | i | i | i | i | i
CCC1CCCCN1CCCNC(=O)c1ccc(N2CCCC2=O)cc1 (stereo not given) | i | i | i | i | i | i | nt | nt | nt
COc1ccccc1CNC(=S)Nc1ccc2nc(N3CCN(C)CC3)cc(C)c2c1 | i | 138 | i | i | i | i | i | i | i
O=C(O)c1cccc(NC(=S)NC(NC(=O)c2cccc([N+](=O)[O-])c2)C(Cl)(Cl)Cl)c1 (stereo not given) | i | i | i | i | i | i | nt | nt | nt
CN(C)CCc1cc2c(c3c1ccc1ccccc13)OCO2 | i | 174.0 | i | i | i | i | i | i | i
